Four compounds from ChEMBL document CHEMBL4325867, “Synthesis and biological evaluation of novel H6 analogues as drug resistance reversal agents” (Eur J Med Chem, 2019) can be followed below.

SMILES strings stand for the structures. The source made the active and inactive calls. The rule behind the calls is not given here.

The target in data set [1] is T1, ATP-dependent translocase ABCB1 (Homo sapiens, UniProt P08183). The experiment in a line: Reversal of P-gp-mediated drug resistance in human KBV cells assessed as potentiation of paclitaxel-induced cytotoxicity by measuring fold reduction in paclitaxel IC50 at 5 uM after 72 hrs by MTT assay relative to paclitaxel alone. The format is cell-based. A digest of the protocol:
(§1)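 KBV cells cultured in RPMI-1640 with 10% heat-inactivated fetal calf serum at 37°C, 5% CO2, and used in log phase. Seeded in 96-well plates. Exposed to paclitaxel with or without modulator (5 or 10 µM) for 24, 48 or 72 h. MTT added, formazan dissolved in DMSO, OD read at 570 nm. Survival rate used to derive paclitaxel IC50. RF taken as the fold reduction of IC50 relative to paclitaxel alone.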

Data set [2] concerns the target T1, ATP-dependent translocase ABCB1. Description: Reversal of P-gp-mediated drug resistance in human KBV cells assessed as potentiation of paclitaxel-induced cytotoxicity by measuring fold reduction in paclitaxel IC50 at 10 uM after 72 hrs by MTT assay relative to paclitaxel alone. The format is cell-based. In short, it runs like this:
as §1
In general terms: Tetrazolium dyes change colour on reduction, which living cells bring about.

Data set [3] has the same target. Description: Reversal of P-gp-mediated drug resistance in human KBV cells assessed as potentiation of paclitaxel-induced cytotoxicity by measuring cell survival at 5 uM after 72 hrs by MTT assay (reference value: 98 +/- 19%). The format is cell-based.
Data set [4] in a line: Potentiation of paclitaxel-induced antitumor activity against human KBV cells xenografted in nude mouse assessed as tumor weight at […] cotreated with 30 mg/kg paclitaxel relative to control. The format is functional. (Xenograft models place foreign cells or tissue in a host animal.)
Data set [5] is described as follows: n-octanol/aqueous buffer solution partition coefficient, log P of the compound at pH 6.8 after 4 hrs by HPLC method. The format is physicochemical. In short, it runs like this:
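Shake-flask partition between n-octanol and pH 6.8 buffer at a 1:1 ratio, room temperature, shaken 4 h. Compound concentration in each phase measured by HPLC.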

The target of data set [6] is T1, ATP-dependent translocase ABCB1. The experiment in a line: Reversal of P-gp-mediated drug resistance in human KBV cells assessed as potentiation of paclitaxel-induced cytotoxicity by measuring fold reduction in paclitaxel IC50 at 10 uM after 48 hrs by MTT assay. The format is cell-based. In short, it runs like this:
as §1

For data set [7] the target is unchanged. The experiment in a line: Inhibition of P-gp-mediated Rhodamine-123 efflux in human KBV cells assessed as Rhodamine-123 accumulation preincubated for 2 hrs followed by Rhodamine-123 addition measured after 30 mins by flow cytometry. The format is cell-based. The following applies: 0.5 h. Background: A flow cytometer gives signals particle by particle.
Data set [8] can be described thus: Cytotoxicity against human KBV cells xenografted in Balb/c nude mouse assessed as tumor growth inhibition at 50 mg/kg, po via gavage. It counts as organism-based. Particulars: in vivo. A digest of the protocol: (§2)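 Male BALB/c nude mice, 6−8 weeks old, given 5 × 10^6 KBV cells subcutaneously in the dorsal region. Randomized once tumors reached about 100-200 mm3, five per group: control, paclitaxel 30 mg/kg, test agent 50 mg/kg, or the combination. Paclitaxel given i.p. twice a week; test agent by gavage. Tumor growth measured every three days; tumors excised and weighed at the end.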

In data set [9] the test system is Homo sapiens. Description: Potentiation of paclitaxel-induced antitumor activity against human KBV cells xenografted in Balb/c nude mouse assessed as tumor growth inhibition at 50 mg/kg, po via gavage cotreated with 30 mg/kg, ip paclitaxel. The format is functional, organism-based. A digest of the protocol:
as §2

Data set [10] addresses T1, ATP-dependent translocase ABCB1. The experiment in a line: Reversal of P-gp-mediated drug resistance in human KBV cells assessed as potentiation of paclitaxel-induced cytotoxicity by measuring fold reduction in paclitaxel IC50 at 5 uM after 48 hrs by MTT assay. The format is cell-based. In short, it runs like this: as §1
Data set [11] has the same target. Description: Reversal of P-gp-mediated drug resistance in human KBV cells assessed as potentiation of paclitaxel-induced cell cycle arrest by measuring accumulation at sub-G1 phase at 10 uM after 24 hrs by propidium iodide staining based flow cytometry. In short, it runs like this: (§3)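 KBV cells plated in 6-well plates overnight, then treated for 24 h at 10 µM alongside paclitaxel. Cells fixed in 70% ethanol overnight at -20 °C, washed in PBS, and stained 30 min with PI/RNase A. Flow cytometry gave the cell-cycle distribution, with sub-G1 taken as apoptotic cells. Mean ± SD, n = 3.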

Data set [12] can be described thus: Solubility of the compound in water. It counts as physicochemical. The following applies: buffer.
Data set [13] deals with T1, ATP-dependent translocase ABCB1. Description: Reversal of P-gp-mediated drug resistance in human KBV cells assessed as potentiation of paclitaxel-induced cytotoxicity by measuring fold reduction in paclitaxel IC50 at 10 uM after 24 hrs by MTT assay. The format is cell-based. A digest of the protocol:
as §1

The target is the same in data set [14]. Description: Reversal of P-gp-mediated drug resistance in human KBV cells assessed as potentiation of paclitaxel-induced cytotoxicity by measuring reduction in paclitaxel IC50 by MTT assay. The format is cell-based.
The target is the same in data set [15]. The experiment in a line: Reversal of P-gp-mediated drug resistance in human KBV cells assessed as potentiation of paclitaxel-induced cell cycle arrest by measuring accumulation at G2/M phase at 10 uM after 24 hrs by propidium iodide staining based flow cytometry. A digest of the protocol: as §3
The target is the same in data set [16]. The experiment in a line: Reversal of P-gp-mediated drug resistance in human KBV cells assessed as potentiation of paclitaxel-induced cytotoxicity by measuring fold reduction in paclitaxel IC50 at 5 uM after 24 hrs by MTT assay. The format is cell-based. In short, it runs like this: as §1
Data set [17] in a line: Toxicity in Balb/c nude mouse xenografted with human KBV cells at 50 mg/kg, po via gavage cotreated with 30 mg/kg, ip paclitaxel. It counts as organism-based. The following applies: in vivo.
Data set [18] is described as follows: Cytotoxicity against human KBV cells assessed as cell survival at 5 uM after 72 hrs by MTT assay relative to control. The format is cell-based. The following applies: read-out: Survival. A digest of the protocol:
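KBV cells (RPMI-1640 with 10% heat-inactivated FCS, 37 °C, 5% CO2, log-phase) were seeded in 96-well plates and exposed to compound alone at 5 µM for 72 h. MTT was added and incubated, then DMSO was added. OD was read at 570 nm and survival rate was calculated.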

As usually defined, the logD is the decadic logarithm of the distribution of all forms, ionised or not, between an organic phase and buffer at a given pH.

T1 sequence (P08183 whole entry): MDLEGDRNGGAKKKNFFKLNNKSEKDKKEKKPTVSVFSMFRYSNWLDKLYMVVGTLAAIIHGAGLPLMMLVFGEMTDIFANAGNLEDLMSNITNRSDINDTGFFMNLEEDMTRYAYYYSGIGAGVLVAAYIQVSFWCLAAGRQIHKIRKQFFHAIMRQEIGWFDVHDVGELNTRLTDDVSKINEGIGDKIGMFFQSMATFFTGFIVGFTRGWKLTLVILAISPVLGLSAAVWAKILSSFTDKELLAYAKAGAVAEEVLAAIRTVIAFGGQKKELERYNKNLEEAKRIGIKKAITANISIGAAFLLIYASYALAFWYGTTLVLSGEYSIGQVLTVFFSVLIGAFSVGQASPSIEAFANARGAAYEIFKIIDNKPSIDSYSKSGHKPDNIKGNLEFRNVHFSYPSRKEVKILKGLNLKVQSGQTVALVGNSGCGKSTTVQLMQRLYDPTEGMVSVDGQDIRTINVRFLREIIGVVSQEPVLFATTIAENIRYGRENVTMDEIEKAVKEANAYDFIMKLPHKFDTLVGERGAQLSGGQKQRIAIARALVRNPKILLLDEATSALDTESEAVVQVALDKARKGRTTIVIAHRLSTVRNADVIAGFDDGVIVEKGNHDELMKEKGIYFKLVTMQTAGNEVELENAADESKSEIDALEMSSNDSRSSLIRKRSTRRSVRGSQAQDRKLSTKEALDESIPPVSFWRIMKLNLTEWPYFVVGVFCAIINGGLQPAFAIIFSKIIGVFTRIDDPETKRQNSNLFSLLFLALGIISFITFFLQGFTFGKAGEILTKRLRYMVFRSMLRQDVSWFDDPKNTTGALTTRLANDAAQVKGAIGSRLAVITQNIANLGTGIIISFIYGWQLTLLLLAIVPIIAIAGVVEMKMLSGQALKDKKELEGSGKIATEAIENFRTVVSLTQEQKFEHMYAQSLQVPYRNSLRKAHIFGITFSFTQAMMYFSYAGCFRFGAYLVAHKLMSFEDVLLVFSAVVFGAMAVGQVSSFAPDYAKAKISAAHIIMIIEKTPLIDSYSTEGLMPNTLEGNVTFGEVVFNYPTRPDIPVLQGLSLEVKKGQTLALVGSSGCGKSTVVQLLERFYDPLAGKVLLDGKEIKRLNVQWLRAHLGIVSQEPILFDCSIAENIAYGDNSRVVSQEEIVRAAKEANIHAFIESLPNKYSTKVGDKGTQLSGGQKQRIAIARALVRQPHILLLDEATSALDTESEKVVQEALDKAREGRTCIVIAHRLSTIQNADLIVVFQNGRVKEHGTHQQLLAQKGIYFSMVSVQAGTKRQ

With `Cl.Cl.Cl.O[C@@H](COc1cccc2ncccc12)CN1CCN([C@@H]2c3ccccc3[C@@H]3[C@H](c4ccccc42)C3(F)F)CC1` [ZOSUQUIDAR TRIHYDROCHLORIDE], the “fold change (FC)” value stood at 32.5 in data set [1] and 114.11 in data set [2].
As for `CC1(C)CC[C@]2(C(=O)OCc3ccccc3)CC[C@]3(C)C(=CC[C@@H]4[C@@]5(C)Cc6nccnc6[C@@](C)(CO)[C@@H]5CC[C@]43C)[C@@H]2C1`, in data set [3], the Survival is given as 18%. Further, in data set [4], the Activity amounted to 42%. The log distribution coefficient (logD) at 4 h in data set [5] is -0.54.
On to `COc1cc2c(cc1OC)CN(CCc1ccc(NC(=O)c3cc(OC)c(OC)cc3NC(=O)c3cnc4ccccc4c3)cc1)CC2`, for which the “fold change (FC)” value in [1] is listed as 75.95; in data set [2] it was 89.41.
With `CN(C)CCCOC(=O)[C@]12CCC(C)(C)C[C@H]1C1=CC[C@@H]3[C@@]4(C)Cc5nccnc5[C@@](C)(CO)[C@@H]4CC[C@@]3(C)[C@]1(C)CC2`, the fold change (FC) in data set [1] turned out to be 32.5; in [6], 81.11; in [10], 65.92; in [13], 109.79; in data set [2], 250.77; in data set [16], 77.1. The Survival in [3] came to 10%. In addition, the “inhibition (INH)” value in data set [7] is “Dose-dependent effect”. The TGI result in data set [8] is listed as “Non-Toxic”. Moreover, the TGI result in [9] was “Active”. Besides, the Activity entry in data set [11] is “Active”; in [14], “Dose-dependent effect and Tde”; in data set [15], “Active”; in data set [17] it was “Non-Toxic”. The solubility result in [12] is “Soluble”. Further, the logD at 4 h in data set [5] was -1.25. Besides, in data set [18], the viability at 72 h, 5 µM is 97%.
